Source: PubChem BioAssay
Only some compounds are listed: those with a hit (about 3.9% of all), similar ones and a draw of the others.
SR-BI HDL uptake: inhibitors of SR-BI mediated HDL lipid uptake, primary screen, ldlA[mSR-BI] cells, fluorescence, single point; 320,000 tested, 0.96% active; Scavenger receptor class B member 1 (Mus musculus), Q61009; ldlA[mSR-BI] CHO cells, DiI-HDL uptake fluorescence, 3 h; inhibition, % at 12.5 µM; AID 488896, 2010;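 active means mean replicate inhibition of at least 70% and a set share of replicates each scoring 70 or more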;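 further: 0% = median of neutral control wells and 100% = median of positive control wells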
SR-BI uptake up: activators of SR-BI mediated DiI-HDL uptake, primary screen, ldlA[mSR-BI] CHO cells, DiI fluorescence; 3 h; 100 = double the neutral-control signal; activation, % at 12.5 µM; 320,000 tested, 0.096% active;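 active means mean replicate activation of at least 60% and every replicate at or above 60%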;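 further: 0% = median plate neutral-control signal and 100% = twice that signal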
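Assay system: LDL receptor-deficient CHO ldlA cells overexpressing murine SR-BI / Medium: BSA-supplemented, HEPES-buffered Ham's F12, pH 7.4 / Probe or stimulus: DiI-labelled HDL at 10 µg/mL final / Timing: compound with DiI-HDL co-incubation, 3 h at 37 °C / Technique: bottom-read cell fluorescence after medium removal, ex 550/em 595 nm / Measure: HDL uptake via cellular fluorescence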
ABCB6 inh MLPCN: ABCB6 transporter inhibitors, primary screen, K562-ABCB6 cells, flow cytometry, MLPCN library; ATP-binding cassette sub-family B member 6 (Homo sapiens), Q9NP58; K562-ABCB6 porphyrin accumulation, 1 h; active compounds read low; fluorescence ratio to DMSO, % at 10 µM; 360,000 tested, 0.19% active;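 active means fluorescence ratio to DMSO below 75%, the collection mean minus 3 SD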;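 further: signal is porphyrin accumulated inside mitochondria; 100% equals median channel fluorescence of DMSO control wells; lower ratio means ABCB6 inhibition with less porphyrin fluorescence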
HIF act: HIF pathway transcriptional activators, primary screen, cell-based, U2OS HRE-luciferase, luminescence. activation, % at 7.5 µM (by protocol). U2OS HRE-luciferase reporter; normalized: DMSO 0%, desferrioxamine 100%. 300,000 tested, 0.32% active;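 active means mean activation of at least 10% of the iron chelator positive control signal, with at least half of replicates also reaching 10%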
AHR act: AHR activators, primary screen, cell-based, luminescence, luciferase reporter, human; activation, % at 5 µM; AHR-responsive luciferase reporter cells; 320,000 tested, 2.5% active; Aryl hydrocarbon receptor (Homo sapiens), P35869; in the data active means activation above about 47%;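 further: 0% = vehicle wells and 100% = reference agonist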
FXN GAA850 act: FXN promoter activators, primary screen, cell-based, luciferase luminescence, HEK293 lucGAA850; AID 540364, 2011; activation, % at 6 µM; HEK293 lucGAA850 FXN promoter luciferase reporter, 24 h; percent of 10 µM SAHA response; 360,000 tested, 0.56% active;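 active means activation above the average of all compounds screened plus 3 SD, cutoff fixed separately per campaign, cut at about 7.5% in these data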;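 further: 0% = DMSO wells and 100% = 10 µM SAHA wells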
AHR act cf: AHR activators, confirmation, cell-based, luminescence, luciferase reporter, human. AID 2845, 2010. activation, % at 9 µM. shares compounds with AHR act. 2,300 tested, 87% active. human cells, AHR-responsive luciferase reporter; in the data active means activation above about 49%;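 further: HepG2 hepatoma cells carrying a DRE-driven firefly luciferase reporter; 0% = vehicle wells and 100% = reference agonist wells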
PXR act counter: human PXR activators, counter-screen for AHR activator project, cell-based, luciferase luminescence | shares compounds with AHR act | cell-based PXR reporter | activation, % at 11.6 µM | 2,300 tested, 88% active | AID 434939, 2010; in the data active means activation above about 11%;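 further: human hepatoma DPX-2 cells expressing full-length human PXR; 0% = DMSO and 100% = reference agonist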
* = called active by the depositor; nt = not tested or not shown.

SMILES | SR-BI HDL uptake | SR-BI uptake up | ABCB6 inh MLPCN | HIF act | AHR act | FXN GAA850 act | AHR act cf | PXR act counter
CC(C)(Oc1ccc(Cl)cc1)C(=O)NC1CCSC1=O (centres undefined) | -32 | 32 | 101 | 0 | 0 | 1 | nt | nt
Cc1c(=O)n(OCc2ccccc2)c2ccccc2[n+]1[O-] | 5 | -5 | 102 | 0 | 177* | 2 | 201* | 47*
Clc1ccccc1-c1nc(-c2cccnc2)no1 | -27 | 27 | 93 | -1 | 105* | 3 | 123* | 14*
Cc1nc2ccccn2c1C(=O)Nc1ccc(Cl)cc1 | 14 | -14 | 99 | 2 | 91* | 2 | 152* | 16*
COC(=O)c1ccc(CSc2ncnc3c2oc2ccccc23)o1 | 2 | -2 | 102 | 1 | 3 | 2 | nt | nt
Cc1ccc(-c2nc3cccnc3s2)cc1NS(=O)(=O)c1ccc2c(c1)CCCC2 | -4 | 4 | 98 | 0 | 93* | -1 | 56* | 154*
Cc1ccc(NC(=O)C2CCCN(c3ncccn3)C2)c(C)c1 (centres undefined) | 1 | -1 | 99 | 3 | -1 | 1 | nt | nt
Cc1nn2c(-c3ccc(F)cc3)ccnc2c1Br | -6 | 6 | 92 | 0 | 82* | 4 | 109* | 25*
O=C1CCN(c2ccccc2)N1 | -11 | 11 | 111 | nt | nt | -2 | nt | nt
S=C1NCN(Cc2cccnc2)CN1 | nt | nt | 97 | 0 | -1 | 0 | nt | nt
CCOC(=O)c1ccc2[nH]c3c(c2c1)CCCC3C(=O)OCC (centres undefined) | 5 | -5 | 105 | 0 | 3 | -1 | nt | nt
Nc1nc2ccc(Cl)cc2c2nc(-c3ccco3)nn12 | nt | nt | nt | -1 | 107* | nt | 248* | 34*
Cc1ccc(NC2=C(NC(=O)c3ccccc3)C(=O)c3ccccc3C2=O)cc1Cl | 79* | -79 | 97 | 1 | 104* | -3 | 106* | 93*
COc1ccc2nc(NC(=O)C3CCN(S(=O)(=O)c4cccs4)CC3)sc2c1 | 18 | -18 | 98 | -1 | 2 | -9 | nt | nt
Cc1sc(NC(=O)C2=COCCO2)nc1-c1ccc(Br)cc1 | 55 | -55 | 79 | 0 | 99* | 2 | 94* | 34*
Oc1cccc(Nc2nc(N3CCOCC3)nc(N3CCOCC3)n2)c1 | 8 | -8 | 98 | -1 | nt | -2 | nt | nt
O=C1CSC(c2ccccn2)N1c1ccccc1 (centres undefined) | -29 | 29 | 97 | 2 | -5 | -2 | nt | nt
Cc1cc(-c2ccccc2)nc(N2CCN(c3ccccn3)CC2)n1 | 9 | -9 | 93 | 0 | 81* | 2 | 93* | 19*
Cc1ccc(P(=O)(CC(=O)O)c2ccc(C)cc2)cc1 | -13 | 13 | 98 | 0 | 2 | -1 | nt | nt
COc1ccc(C(=O)Oc2c(CN3CCOCC3)cc(Cl)c3cccnc23)cc1 | -17 | 17 | 104 | -6 | 3 | 0 | nt | nt
Cn1nccc1C(=O)Oc1ccc(/C=N/NC(=O)c2ccccc2O)cc1 | 20 | -20 | 102 | 0 | 93* | 2 | 21 | 5
O=C(NCc1cccnc1)c1ccc(-c2cccc(Cl)c2Cl)o1 | 6 | -6 | 103 | 0 | 22 | 1 | nt | nt
CCCC(=O)Nc1nc(C)c(-c2csc(Nc3ccccc3OC)n2)s1 | 40 | -40 | 99 | 0 | 79* | 0 | 101* | 34*
